Assay results from ChEMBL document CHEMBL2321703, “Identification of novel D-amino acid oxidase inhibitors by in silico screening and their functional characterization in vitro” (J Med Chem, 2013).
The source made the active and inactive calls. No cut-off for these calls is given here.

Key:
D-amino-acid oxidase [1] = target: T1, D-amino-acid oxidase (Homo sapiens, UniProt P14920); assay: Binding affinity to human recombinant N-terminal His-tagged DAO expressed in Escherichia coli BL21(DE3) at 40 uM after 2 to 30 mins by absorption spectra analysis; conditions: 200 uM, in the assay text read “at 200 uM” for “at 40 uM”
How it was run: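 Purified enzyme at 1.7 μg/μL in 10 mM sodium pyrophosphate pH 8.3 with 2 mM EDTA, 5 mM 2-mercaptoethanol, 10% (v/v) glycerol; wavelength scans at 25 °C before and after compound addition (final 40 μM or 200 μM depending on compound), recorded at indicated times; binding inferred from perturbation of the absorption spectrum.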
Target sequence in this assay (P14920 whole entry, looked up): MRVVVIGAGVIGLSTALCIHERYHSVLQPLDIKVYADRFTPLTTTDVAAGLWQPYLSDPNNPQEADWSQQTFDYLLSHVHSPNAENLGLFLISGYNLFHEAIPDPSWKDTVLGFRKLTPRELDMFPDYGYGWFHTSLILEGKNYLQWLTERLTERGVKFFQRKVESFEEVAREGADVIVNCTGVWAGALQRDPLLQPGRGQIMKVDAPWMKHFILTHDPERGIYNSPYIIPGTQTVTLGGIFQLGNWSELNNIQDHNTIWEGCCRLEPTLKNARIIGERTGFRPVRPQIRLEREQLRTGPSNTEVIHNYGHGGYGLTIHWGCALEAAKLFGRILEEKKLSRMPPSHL

[2] = system: D-amino-acid oxidase (Homo sapiens), P14920 [Y224A]; assay: (§1) Inhibition of human recombinant N-terminal His-tagged DAO Y224A mutant expressed in Escherichia coli BL21(DE3) using D-alanine as substrate after 10 mins by Lineweaver-Burk plot analysis
D-amino-acid oxidase [3] = target: D-amino-acid oxidase (Homo sapiens, UniProt P14920, Y224A); assay: as §1
D-amino-acid oxidase [4] = target: T1, D-amino-acid oxidase; assay: Competitive inhibition of human recombinant N-terminal His-tagged DAO expressed in Escherichia coli BL21(DE3) using D-alanine as substrate by Lineweaver-Burk plot analysis
How it was run: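 Purified N-terminal His-tagged human DAO from E. coli BL21(DE3)pLysS. Colorimetric 2-oxo acid assay in air-saturated 40 mM sodium pyrophosphate pH 8.3 with catalase, 60 μM FAD and 0.5–40 mM D-Ala, 37 °C for 10 min. Stopped with TCA, derivatized with 2,4-dinitrophenylhydrazine, read at A445. Lineweaver–Burk plots; Ki confirmed by slope replot against inhibitor concentration. Three independent experiments.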
Target sequence in this assay (P14920 whole entry, looked up): as above

Serine racemase = target: T2, Serine racemase (Homo sapiens, UniProt Q9GZT4); assay: (§2) Inhibition of human recombinant N-terminal His-tagged serine racemase expressed in Escherichia coli BL21(DE3) using L-serine as substrate after 10 mins by fluorescence assay
T2 sequence (Q9GZT4 whole entry): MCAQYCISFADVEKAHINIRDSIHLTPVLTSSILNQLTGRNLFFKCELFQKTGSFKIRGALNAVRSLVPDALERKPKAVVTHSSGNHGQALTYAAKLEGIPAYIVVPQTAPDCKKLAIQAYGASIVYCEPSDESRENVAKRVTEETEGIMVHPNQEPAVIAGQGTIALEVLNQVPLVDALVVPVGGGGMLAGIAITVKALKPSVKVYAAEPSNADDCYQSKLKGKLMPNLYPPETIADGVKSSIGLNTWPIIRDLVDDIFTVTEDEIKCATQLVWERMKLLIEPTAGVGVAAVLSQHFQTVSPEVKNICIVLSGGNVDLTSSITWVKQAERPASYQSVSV
How it was run: (§3)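 Purified enzyme (30 μg) in 40 mM Tris-HCl pH 8.0, 60 μM pyridoxal phosphate, 1 mM MgCl2, ATP, 1 mM dithiothreitol, 10 mM L-Ser, with compound; 37 °C, 10 min; methanol stop. D-Ser quantified by OPA/Boc-L-cysteine derivatization and reversed-phase HPLC fluorescence (ex 344, em 443 nm).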

D-aspartate oxidase = target: T3, D-aspartate oxidase (Homo sapiens, UniProt Q99489); assay: (§4) Inhibition of human recombinant N-terminal His-tagged DDO expressed in Escherichia coli BL21(DE3) using D-aspartate as substrate by colorimetric assay
T3 sequence (Q99489 whole entry): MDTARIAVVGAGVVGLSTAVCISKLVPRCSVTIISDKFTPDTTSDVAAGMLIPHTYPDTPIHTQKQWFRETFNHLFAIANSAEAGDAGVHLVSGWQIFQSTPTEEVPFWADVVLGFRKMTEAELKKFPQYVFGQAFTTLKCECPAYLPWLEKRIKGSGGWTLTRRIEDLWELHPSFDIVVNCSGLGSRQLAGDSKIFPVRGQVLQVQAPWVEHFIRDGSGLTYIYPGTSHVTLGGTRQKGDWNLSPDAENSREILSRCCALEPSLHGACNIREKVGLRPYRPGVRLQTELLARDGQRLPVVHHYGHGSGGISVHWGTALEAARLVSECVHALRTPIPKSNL
How it was run: (§5)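 Purified enzyme (0.23–4.2 μg) with 10 mM D-Asp in air-saturated 40 mM sodium pyrophosphate pH 8.3, 23 U catalase, 60 μM FAD; 37 °C, 10 min; trichloroacetic acid stop; 2-oxo acid measured as 2,4-dinitrophenylhydrazone at A445.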

D-amino-acid oxidase [5] = target: T1, D-amino-acid oxidase; assay: Inhibition of human recombinant N-terminal His-tagged DAO expressed in Escherichia coli BL21(DE3) using D-alanine as substrate by Lineweaver-Burk plot analysis
Target sequence in this assay (P14920 whole entry): as the sequence (P14920 whole entry, looked up) above

D-amino-acid oxidase [6] = target: T1, D-amino-acid oxidase; assay: Inhibition of human recombinant N-terminal His-tagged DAO expressed in Escherichia coli BL21(DE3) using D-serine as substrate by colorimetric assay
D-amino-acid oxidase [7] = target: D-amino-acid oxidase (Homo sapiens, UniProt P14920, Y224F); assay: (§6) Inhibition of human recombinant N-terminal His-tagged DAO Y224F mutant expressed in Escherichia coli BL21(DE3) using D-alanine as substrate after 10 mins by Lineweaver-Burk plot analysis
[8] = system: D-amino-acid oxidase (Homo sapiens), P14920 [Y224F]; assay: as §6
D-amino-acid oxidase [9] = target: T1, D-amino-acid oxidase
Target sequence in this assay (P14920 whole entry): as the sequence (P14920 whole entry, looked up) above

D-amino-acid oxidase [10] = target: T1, D-amino-acid oxidase; assay: Inhibition of human recombinant N-terminal His-tagged DAO expressed in Escherichia coli BL21(DE3) using D-alanine as substrate by colorimetric assay
HEK293 = assay: Effect on L-alanine level in G418-resistant HEK293 cells at 17 uM by HPLC analysis relative to vehicle-treated control; format: functional, cell-based; conditions: Homo sapiens
How it was run: (§7)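 293/NEO (empty-vector, G418-selected) or 293.HA-hDAO-24 (stable N-terminal HA-tagged human DAO) cells, 1 × 10^6 seeded, maintained in DMEM/10% FBS/800 μg/mL G418; next day fresh medium, compound or vehicle (5% DMSO solution) for 30 min, then 17 mM D-Ala for 24 h. Methanol extraction; D-/L-Ala by OPA/NAC derivatization HPLC with fluorescence; mean ± SD of three assays; Dunnett test vs vehicle.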

D-amino-acid oxidase [11] = target: T1, D-amino-acid oxidase; conditions: HEK293/NEO, 17 uM
Target sequence in this assay (P14920 whole entry, looked up): as the sequence (P14920 whole entry, looked up) above

HEK293/NEO = assay: Effect on L-alanine level in G418-resistant HEK293/NEO cells at 17 uM by HPLC analysis relative to vehicle-treated control; format: functional, cell-based; conditions: Homo sapiens; how it was run: as §7
[12] = target: T4, Serine racemase (Homo sapiens) (UniProt Q9GZT4); assay: as §2; how it was run: as §3
T4 sequence (whole entry): T2 sequence (Q9GZT4 whole entry)

D-amino-acid oxidase [13] = target: T1, D-amino-acid oxidase; assay: Inhibition of human recombinant N-terminal His-tagged DAO expressed in Escherichia coli BL21(DE3) using D-alanine as substrate assessed as residual activity at 10000 uM by colorimetric assay relative to control
How it was run: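 Purified enzyme (0.23–4.2 μg) in air-saturated 40 mM sodium pyrophosphate pH 8.3, 23 U catalase, 60 μM FAD, 10 mM D-amino acid substrate, with compound; 37 °C, 10 min; stopped with trichloroacetic acid. 2-Oxo acid reacted with 2,4-dinitrophenylhydrazine, A445 read against substrate-free blank.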
Target sequence in this assay (P14920 whole entry, looked up): as the sequence (P14920 whole entry, looked up) above

[14] = target: T5, D-aspartate oxidase (Homo sapiens) (UniProt Q99489); assay: as §4; how it was run: as §5
T5 sequence (whole entry): T3 sequence (Q99489 whole entry)

Chain of D-amino-acid oxidase (Homo sapiens), P14920 [Y224A] (P14920 whole entry Y224A): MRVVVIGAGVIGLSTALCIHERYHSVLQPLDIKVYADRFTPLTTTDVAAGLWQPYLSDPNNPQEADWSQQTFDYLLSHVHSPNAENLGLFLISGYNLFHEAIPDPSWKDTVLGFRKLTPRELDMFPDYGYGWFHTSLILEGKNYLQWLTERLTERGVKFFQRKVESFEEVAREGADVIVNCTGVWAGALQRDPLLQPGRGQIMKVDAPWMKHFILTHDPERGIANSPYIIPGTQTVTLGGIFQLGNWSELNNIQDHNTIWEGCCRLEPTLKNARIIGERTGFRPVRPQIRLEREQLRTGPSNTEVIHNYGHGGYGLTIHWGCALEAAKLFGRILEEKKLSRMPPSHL
Chain of D-amino-acid oxidase (Homo sapiens), P14920 [Y224F] (P14920 whole entry Y224F): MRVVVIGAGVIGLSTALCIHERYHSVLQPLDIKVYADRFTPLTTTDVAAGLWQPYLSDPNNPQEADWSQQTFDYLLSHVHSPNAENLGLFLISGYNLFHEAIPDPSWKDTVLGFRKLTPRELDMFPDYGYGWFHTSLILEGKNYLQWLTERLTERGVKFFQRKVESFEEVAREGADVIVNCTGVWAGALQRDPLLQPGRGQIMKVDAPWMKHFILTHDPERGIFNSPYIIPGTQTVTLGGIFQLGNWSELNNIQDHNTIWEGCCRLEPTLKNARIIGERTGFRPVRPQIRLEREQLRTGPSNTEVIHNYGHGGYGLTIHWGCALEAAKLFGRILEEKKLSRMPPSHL
Chain of D-amino-acid oxidase (Homo sapiens, UniProt P14920, Y224A) (P14920 whole entry Y224A): as the sequence (P14920 whole entry Y224A) above
Chain of D-amino-acid oxidase (Homo sapiens, UniProt P14920, Y224F) (P14920 whole entry Y224F): as the sequence (P14920 whole entry Y224F) above

| IC50 (Serine racemase) [µM] | IC50 (D-aspartate oxidase) [µM] | inhibition (D-amino-acid oxidase [11]) | inhibition [12] | Activity (D-amino-acid oxidase [13]) [%] | inhibition [14] | inhibition (D-amino-acid oxidase [10]) | Structure (SMILES) | Activity (D-amino-acid oxidase [1]) | inhibition [2] | Ki (D-amino-acid oxidase [3]) [µM] | inhibition (D-amino-acid oxidase [4]) | Ki (D-amino-acid oxidase [5]) [µM] | IC50 (D-amino-acid oxidase [6]) [µM] | inhibition (D-amino-acid oxidase [6]) | Ki (D-amino-acid oxidase [7]) [µM] | inhibition [8] | Ki (D-amino-acid oxidase [9]) [µM] | IC50 (D-amino-acid oxidase [10]) [µM] | Activity (HEK293) | Activity (HEK293/NEO) |
| --- | --- | --- | --- | --- | --- | --- | --- | --- | --- | --- | --- | --- | --- | --- | --- | --- | --- | --- | --- | --- |
| > 100 | > 100 | inactive | – | – | – | – | O=C(O)c1cc2occc2[nH]1 | – | Dose-dependent effect | – | Active | – | – | Dose-dependent effect | – | Dose-dependent effect | – | – | inactive | inactive |
| > 10000 | > 10000 | – | Dose-dependent effect | 67.1 | Dose-dependent effect | Dose-dependent effect | CCCc1sc(C(=O)O)cc1CC | – | – | – | – | – | 7900 | – | – | – | – | > 10000 | – | – |

| Structure (SMILES) | IC50 (Serine racemase) [µM] | IC50 (D-aspartate oxidase) [µM] | inhibition (D-amino-acid oxidase [11]) | inhibition [12] | Activity (D-amino-acid oxidase [13]) [%] | inhibition [14] | inhibition (D-amino-acid oxidase [10]) | Activity (D-amino-acid oxidase [1]) | inhibition [2] | Ki (D-amino-acid oxidase [3]) [µM] | inhibition (D-amino-acid oxidase [4]) | Ki (D-amino-acid oxidase [5]) [µM] | IC50 (D-amino-acid oxidase [6]) [µM] | inhibition (D-amino-acid oxidase [6]) | Ki (D-amino-acid oxidase [7]) [µM] | inhibition [8] | Ki (D-amino-acid oxidase [9]) [µM] | IC50 (D-amino-acid oxidase [10]) [µM] | Activity (HEK293) | Activity (HEK293/NEO) |
| --- | --- | --- | --- | --- | --- | --- | --- | --- | --- | --- | --- | --- | --- | --- | --- | --- | --- | --- | --- | --- |
| O=C(O)c1ccccc1 [BENZOIC ACID] | > 10000 | > 10000 | – | – | – | – | – | Active | Dose-dependent effect | 37.5 | Active | 10.9 | 46.9 | Dose-dependent effect | 54 | Dose-dependent effect | 7 | 65.7 | – | – |
